Shown is part of a subset that was picked to be rich in hits.
IDH1 R132H inh: inhibitors of IDH1 R132H reductase, primary screen, biochemical, plate reader, single point; diaphorase/resazurin fluorescence, 60 min; inhibition, % at 10 µM; 0.18% of 70,000 active; AID 624101, 2012; in the data active means inhibition above about 34%; inconclusive means no clear call, values can overlap the other calls; inactive means below about 11%;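 further: 0% = DMSO and 100% = no enzyme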
Target sequence (O75874 whole entry R132H): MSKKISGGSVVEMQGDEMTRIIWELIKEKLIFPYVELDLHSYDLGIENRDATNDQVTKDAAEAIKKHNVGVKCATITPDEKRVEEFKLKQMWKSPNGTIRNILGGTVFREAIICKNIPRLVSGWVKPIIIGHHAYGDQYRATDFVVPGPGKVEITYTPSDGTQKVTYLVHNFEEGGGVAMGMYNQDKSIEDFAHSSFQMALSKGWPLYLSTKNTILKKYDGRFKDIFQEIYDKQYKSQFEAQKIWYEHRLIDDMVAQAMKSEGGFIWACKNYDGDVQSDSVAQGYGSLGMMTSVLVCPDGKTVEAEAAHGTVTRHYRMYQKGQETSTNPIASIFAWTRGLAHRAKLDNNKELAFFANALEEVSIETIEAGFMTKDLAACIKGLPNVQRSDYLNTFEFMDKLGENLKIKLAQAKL
T cruzi growth-1: T. cruzi intracellular proliferation inhibitors, primary screen, cell-based, beta-gal Tulahuen parasites, NIH3T3 host, luminescence; T. cruzi beta-gal in NIH3T3, GalScreen luminescence, 90 h; inhibition, % at 8.34 µM; 5.9% of 77,000 active; AID 624255, 2012;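 active means mean inhibition above about 93%, with at least 55% of replicates each passing it, limit read from the data, passing the limit was not always enough; inconclusive means only one of those two conditions holds; inactive means neither condition holds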
KDM4C inh: inhibitors of GASC-1 (KDM4C) histone demethylase, primary screen, biochemical, single concentration HTS; 0.15% of 96,000 active; inhibition, % at 12.5 µM; GST-KDM4C 2-372, H3K9me3 peptide, LANCE TR-FRET;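 active means mean replicate inhibition above about 25%, with at least 55% of replicates also reaching it, limit read from the data, passing the limit was not always enough; inconclusive means only one of those two conditions met; inactive means neither condition met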
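Material: GST-tagged GASC-1 (JMJD2C) catalytic fragment, aa 2-372 / Quantity: enzyme final amount 10 nM / Medium: HEPES buffer, pH 7.5, plus ascorbate / Doses: one test concentration per compound / Incubation: 30 min reaction, 60 min detection, RT / Measured by: LANCE TR-FRET / Read-out: inhibition from TR-FRET ratio decrease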
T cruzi growth-2: T. cruzi intracellular proliferation inhibitors, confirmation, cell-based, NIH3T3 host, beta-gal parasite, luminescence, cherry-pick; shares compounds with T cruzi growth-1; T. cruzi beta-gal in NIH3T3, GalScreen luminescence, 90 h; inhibition, % at 8.35 µM; 72% of 5,600 active; AID 651739, 2012;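 active means mean replicate inhibition above about 95% and at least 55% of replicates individually reaching it, limit read from the data; inconclusive means only one of the two criteria is met; inactive means neither criterion is met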
T cruzi growth-3: inhibitors of intracellular T. cruzi replication, confirmation, NIH3T3 host cells, beta-gal parasites, cherry-pick, set 2; T. cruzi beta-gal in NIH3T3, GalScreen luminescence, 90 h; inhibition, % at 2.09 µM; 21% of 5,600 active; shares compounds with T cruzi growth-1; AID 651740, 2012;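 active means mean inhibition above about 95%, with at least 55% of replicates also reaching it, limit read from the data; inconclusive means meets just one of the two conditions; inactive means meets neither condition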;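 further: plate controls were neutral control median for no effect and positive control median for full effect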
NIH3T3 tox: cytotoxicity in mouse NIH/3T3 fibroblasts, confirmation, cytotoxicity control for T. cruzi proliferation inhibitor project, cell-based, cherry-pick, single point. shares compounds with T cruzi growth-1. NIH/3T3 viability, CellTiter-Glo ATP luminescence, 90 h. cytotoxicity (signal decrease), % at 8.35 µM. 14% of 5,600 active. AID 651742, 2012;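 active means mean signal decrease across replicates above about 35% based on untreated-well scatter, with enough replicates individually passing, limit read from the data; inconclusive means no rule stated though some were filed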;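 further: 0% = median of neutral control wells and 100% = median of positive control wells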
NIH3T3 tox 2: NIH/3T3 fibroblast cytotoxicity, confirmation, cytotoxicity control, cell-based, cherry-pick, single point, set 2 | 56% of 5,600 active | shares compounds with T cruzi growth-1 | NIH/3T3 viability, CellTiter-Glo ATP luminescence, 90 h | inhibition, % at 24.9 µM;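 active means mean loss of cell viability signal at or above a set limit, and enough replicates individually reaching it; inconclusive means meets only the mean limit or only the replicate share; inactive means meets neither condition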;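 further: 0% = median of neutral control wells and 100% = median of positive control wells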
* hit, by the source's call; ? = inconclusive; · = no result shown; + = active, no number.

SMILES	IDH1 R132H inh	T cruzi growth-1	KDM4C inh	T cruzi growth-2	T cruzi growth-3	NIH3T3 tox	NIH3T3 tox 2
COC(=O)c1sccc1NC(=O)CN1c2cccc3cccc(c23)S1(=O)=O	0	·	·	·	·	·	·
C[C@H](CO)N1C[C@H](C)[C@@H](CN(C)C(=O)Nc2ccccc2)OCc2ccccc2-c2ccccc2C1=O	-1	54	-2	·	·	·	·
CCCN(C)C[C@@H]1OCCCC[C@@H](C)Oc2ccc(NC(=O)C3CCCCC3)cc2C(=O)N([C@@H](C)CO)C[C@@H]1C	1	85	0	·	·	·	·
CCCC#Cc1ccc([C@H]2[C@@H](CO)N(C(=O)C3CCOCC3)[C@H]2C#N)cc1	·	78	2	·	·	·	·
N#C[C@H]1[C@@H](c2ccc(C#Cc3cccc(F)c3)cc2)[C@@H](CO)N1C(=O)C1CCOCC1	·	22	5	·	·	·	·
COc1cccc(OC)c1C(=O)NCCCO	0	·	·	·	·	·	·
C[C@H]1CCCCO[C@@H](CN(C)C(=O)Nc2ccc(C(F)(F)F)cc2)[C@@H](C)CN([C@@H](C)CO)C(=O)c2cc(NS(=O)(=O)c3ccccc3)ccc2O1	·	?	1	?	107*	-10	18
CC(C)C#Cc1ccc2c(c1)O[C@@H](CN(C)C(=O)c1ccccc1)[C@@H](C)CN([C@@H](C)CO)S2(=O)=O	-1	80	-3	·	·	·	·
Cn1c(CN2CCOCC2)nnc1SCC(=O)Nc1ccccc1Br	0	·	·	·	·	·	·
C[C@@H]1CN([C@@H](C)CO)C(=O)c2cc(NC(=O)Nc3ccc(F)cc3)ccc2O[C@@H](C)CCCCO[C@H]1CN(C)Cc1ccc(Cl)c(Cl)c1	0	103*	-3	94	110*	44*	15
C[C@@H]1CN([C@@H](C)CO)C(=O)c2cc(N(C)C)ccc2O[C@@H]1CN(C)Cc1ccc(Cl)c(Cl)c1	0	75	1	·	·	·	·
CN1c2ccc(C#Cc3cccnc3)cc2[C@@H]2[C@@H](CCN2C(=O)C2CCCC2)[C@@H]1CO	·	·	6	·	·	·	·
C[C@@H]1CCCCO[C@H](CN(C)C(=O)Nc2cccc3ccccc23)[C@H](C)CN([C@@H](C)CO)C(=O)c2cc(NS(=O)(=O)c3ccc(Cl)cc3)ccc2O1	·	99*	-2	104*	102*	-12	-3
COc1ccc(NC(=O)N2CCCCN3[C@@H](CO)[C@@H](c4ccc(C#Cc5ccccc5)cc4)[C@@H]3C2)cc1	·	70	·	·	·	·	·
CCS(=O)(=O)N1CCCCN2[C@H](CO)[C@H](c3ccc(-c4ccccc4F)cc3)[C@@H]2C1	·	96*	-1	80	22	18	5
O=C(C[C@H]1C[C@@H]2c3cc(NC(=O)C4CCOCC4)ccc3O[C@@H]2[C@H](CO)O1)NCCN1CCCCC1	0	171*	-2	75	10	13	-1
C[C@@H]1CCCCO[C@@H](CN(C)C(=O)CCC(F)(F)F)[C@@H](C)CN([C@H](C)CO)C(=O)c2cc(NS(=O)(=O)c3ccc(Cl)cc3)ccc2O1	·	85	-1	·	·	·	·
COc1ccc(-n2nnnc2-c2c[nH]c3ccc(Cl)cc23)cc1	0	·	·	·	·	·	·
O=C(C[C@H]1CC[C@@H]2[C@H](COC[C@H](O)CN2C(=O)Nc2cccc(Cl)c2)O1)N1CCCCC1	·	-62	0	·	·	·	·
C[C@@H]1CCCCO[C@H](CN(C)Cc2ccc(C(F)(F)F)cc2)[C@@H](C)CN([C@@H](C)CO)C(=O)c2cc(NS(=O)(=O)c3cccs3)ccc2O1	1	112*	7	92	112*	1	106*
N#Cc1cccc(-c2ccc([C@H]3[C@H](CO)N4CCCCN(C(=O)Nc5ccccc5)C[C@@H]34)cc2)c1	·	99*	-1	110*	64	46*	106*
O=c1cc(-c2ccc(O)cc2)oc2c(C3OC(CO)C(O)C(O)C3O)c(O)c(C3OCC(O)C(O)C3O)c(O)c12 (stereo unspecified)	0	·	·	·	·	·	·
Cc1nc(CSc2ncnc3sc4c(c23)CCCCC4)cs1	0	·	·	·	·	·	·
CC(NC(=O)COc1ccc(Cl)cc1Cl)C(=O)O (stereo unspecified)	0	·	·	·	·	·	·
C[C@H](O)C#Cc1ccc2c(c1)O[C@@H](CN(C)Cc1ccncc1)[C@@H](C)CN([C@@H](C)CO)S2(=O)=O	2	66	0	·	·	·	·
SMILES	IDH1 R132H inh	T cruzi growth-1	KDM4C inh	T cruzi growth-2	T cruzi growth-3	NIH3T3 tox	NIH3T3 tox 2
COc1ccccc1NC(=O)N1CCCCN2[C@@H](CO)[C@@H](c3ccc(-c4ccc(C)cc4)cc3)[C@@H]2C1	·	94	12	·	·	·	·
COc1ccc(NC(=O)N2CCCCN3[C@H](CO)[C@H](c4ccc(C#Cc5ccccn5)cc4)[C@@H]3C2)cc1	·	44	1	·	·	·	·
COc1cccc(-c2ccc3c(c2)[C@H]2[C@H](CCN2C(=O)CN2CCOCC2)[C@@H](CO)N3)c1	·	?	-1	87	34	-9	-2
C[C@@H]1CN([C@@H](C)CO)C(=O)c2cc(NS(=O)(=O)c3ccccc3)ccc2O[C@@H](C)CCCCO[C@@H]1CN(C)C(=O)Nc1ccccc1	0	·	-1	·	·	·	·
CS(=O)(=O)N1CCCCN2[C@H](C1)[C@H](c1ccc(C#Cc3ccccn3)cc1)[C@@H]2CO	·	112*	1	96*	39	5	-6
Cc1ccc(-c2ccc3c(c2)O[C@H](CN(C)Cc2cncnc2)[C@H](C)CN([C@H](C)CO)S3(=O)=O)cc1	-1	·	-1	·	·	·	·
C[C@@H]1CCCCO[C@H](CN(C)S(=O)(=O)c2ccc(F)cc2)[C@H](C)CN([C@@H](C)CO)C(=O)c2cc(NS(=O)(=O)c3ccc(F)cc3)ccc2O1	·	110*	-3	113*	81	2	4
Cc1noc(C)c1NC(=O)N1C[C@H](O)COC[C@H]2O[C@@H](CC(=O)NCC3CC3)CC[C@@H]21	·	4	0	·	·	·	·
N#CCCN(CCC#N)C(=O)c1ccccc1Oc1ccccc1	0	·	·	·	·	·	·
CCC(=O)N(C)C[C@@H]1Oc2cc(C#Cc3ccccc3)ccc2S(=O)(=O)N([C@H](C)CO)C[C@@H]1C	0	·	-2	·	·	·	·
O=C(Nc1cccc(F)c1)N[C@@H]1CC[C@@H](CCNS(=O)(=O)c2cccc(Cl)c2)O[C@@H]1CO	0	121*	-2	56	-9	-27	-5
N#C[C@@H]1[C@H](c2ccc(C3=CCCCC3)cc2)[C@H](CO)N1C(=O)c1cccc(F)c1	·	?	-2	107*	80	12	24*
Cc1cccc(-c2noc(CN(C(=O)c3ccc([N+](=O)[O-])c(C)c3)C(C)C)n2)c1	1	·	·	·	·	·	·

Screening results: PubChem BioAssay, Broad Institute
